Experimental data taken from ChEMBL document CHEMBL4177752, “Discovery of Novel Schizocommunin Derivatives as Telomeric G-Quadruplex Ligands That Trigger Telomere Dysfunction and the Deoxyribonucleic Acid (DNA) Damage Response” (J Med Chem, 2018).
Active and inactive are the calls of the source. The calls are words filed in the database; no cut-off is given here.

How the values were obtained:
[1] = test system: SiHa; assay: Effect on POT1 expression in human SiHa cells at 1 uM after 48 hrs by Western blot method; assay type: functional, cell-based
[2] = Inhibition of telomerase (unknown origin) by TRAP-LIG assay; parameters: species or system Homo sapiens
[3] = test system: Quadruplex DNA; assay: Stabilization of telomeric G-quadruplex DNA in human U2OS cells assessed as increase in BG4 foci per nucleus at 2 uM after 24 hrs by DAPI staining-based immunofluorescence method; assay type: cell-based
Procedure, shortened: (§1)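 Cells were treated 24 h with 2 µM compound or 0.1% DMSO, then fixed (4% paraformaldehyde), permeabilized (0.5% Triton X-100) and blocked (5% goat serum). Staining used BG4 (80 ng/µL, 37 °C 3 h) with anti-FLAG, and/or γ-H2AX, TRF2 or POT1 antibodies at 4 °C overnight. Alexa 488/555 secondaries and DAPI followed. Foci or co-localized foci per nucleus were counted by confocal microscopy; mean ± SEM, two-tailed unpaired t test.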

[4] = test system: Quadruplex DNA; assay: Stabilization of telomeric G-quadruplex DNA in human SiHa cells assessed as induction of DNA damage response by measuring gamma-H2AX foci formation per nucleus at 2 uM after 24 hrs by DAPI staining-based immunofluorescence method relative to control; assay type: cell-based; procedure, shortened: as §1
[5] = test system: Quadruplex DNA; assay: Stabilization of telomeric G-quadruplex DNA in human SiHa cells assessed as induction of DNA damage response by measuring co-localization of gamma-H2AX and TRF2 foci per nucleus at 2 uM after 24 hrs by DAPI staining-based double immunofluorescence method; assay type: cell-based; procedure, shortened: as §1
[6] = molecular target: Quadruplex DNA; assay: Binding affinity to HTG21 telomeric G-quadruplex DNA (unknown origin) by SPR method; assay type: nucleic-acid assay
Procedure, shortened: (§2)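 SPR: biotinylated HTG21 or hairpin DNA (200 nM) was folded in 50 mM Tris-HCl pH 7.4 with 100 mM KCl and captured to about 1,000 RU on an NLC chip against a blank reference cell. Ligand at 0.625–40 µM was injected at 25 µL/min (400 s association, 300 s dissociation) at 25 °C. The chip was regenerated with 1 M KCl and blank sensorgrams were subtracted.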

[7] = test system: Quadruplex DNA; assay: Stabilization of telomeric G-quadruplex DNA in human U2OS cells assessed as induction of DNA damage response by measuring gamma-H2AX foci formation per nucleus at 2 uM after 24 hrs by DAPI staining-based immunofluorescence method; assay type: cell-based; procedure, shortened: as §1
[8] = test system: Quadruplex DNA; assay: Stabilization of telomeric G-quadruplex DNA in human SiHa cells assessed as induction of telomere uncapping by measuring formation of micronuclei at 1 uM after 48 hrs by DAPI staining-based laser scanning microscopic method; assay type: cell-based
[9] = Binding affinity to hairpin duplex DNA (unknown origin) at 40 uM by SPR method; procedure, shortened: as §2
[10] = test system: HeLa; assay: Antiproliferative activity against human HeLa cells after 48 hrs by MTT assay; assay type: functional, cell-based
Procedure, shortened: (§3)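 Cells seeded at 5.0×10^3 per well and exposed to a range of compound concentrations for 48 h. MTT (2.5 mg/mL solution) was then added for 4 h, formazan was dissolved in DMSO, and OD was read at 570 nm. HL-60 was grown in RPMI-1640 with 10% FBS, the other lines in DMEM with 10% FBS, at 37 °C and 5% CO2. Triplicates; IC50 taken from mean OD versus concentration curves.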

[11] = test system: U2OS; assay: Induction of telomeric G-quadruplex DNA formation in human U2OS cells assessed as increase in co-localization of BG4/TRF2 foci per nucleus at 2 uM after 24 hrs by DAPI staining-based double immunofluorescence method; assay type: cell-based; procedure, shortened: as §1
[12] = test system: U2OS; assay: Antiproliferative activity against human U2OS cells after 48 hrs by MTT assay; assay type: functional, cell-based; procedure, shortened: as §3
[13] = test system: Quadruplex DNA; assay: Stabilization of telomeric G-quadruplex DNA in human SiHa cells assessed as decrease in TRF length at 0.5 to 1 uM after 21 days by chemiluminescence detection method; assay type: cell-based
Procedure, shortened: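 SiHa cells were kept 21 days with 0.5 or 1 µM compound or 0.1% DMSO, with medium and compound renewed every 3 days. Genomic DNA was cut with HinfI/RsaI, run on 0.8% agarose, blotted to nylon, baked at 120 °C for 20 min, and TRF length detected by chemiluminescence.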

[14] = test system: SiHa; assay: Induction of apoptosis in human SiHa cells at 2 uM after 96 hrs by annexin V-FITC/propidium iodide staining-based flow cytometric method relative to control; assay type: functional
Procedure, shortened: (§4)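 SiHa cells were treated with compound or DMSO for 96 h, washed, resuspended in binding buffer, and stained with Annexin V-FITC and PI for 15 min in the dark. Apoptotic percentage was measured by flow cytometry; mean ± SEM.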

[15] = test system: SiHa; assay: Induction of apoptosis in human SiHa cells after 96 hrs by annexin V-FITC/propidium iodide staining-based flow cytometric method; assay type: functional, cell-based; procedure, shortened: as §4
[16] = test system: Quadruplex DNA; assay: Stabilization of telomeric G-quadruplex DNA in human SiHa cells assessed as increase in phosphorylated CHK1 expression after 48 hrs by Western blot method; assay type: cell-based
Procedure, shortened: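 SiHa cells were treated with compound for 48 h and lysed in RIPA buffer. 20 µg protein was run on 10% SDS-PAGE and transferred to PVDF. Blots were blocked in 3% BSA, probed with primary antibodies (1:1,000, 4 °C 16 h) for p-ATR, p-CHK1 and p-P53, then secondaries (1:2,000, 2 h at room temperature).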

[17] = test system: SiHa; assay: Antiproliferative activity against human SiHa cells after 90 hrs by RTCA method; assay type: functional, cell-based
Procedure, shortened: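 SiHa proliferation was followed by real-time cellular analysis during 90 h of compound treatment at several concentrations.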

[18] = test system: Quadruplex DNA; assay: Stabilization of telomeric G-quadruplex DNA in human SiHa cells assessed as induction of telomere uncapping by measuring formation of anaphase bridge at 1 uM after 48 hrs by DAPI staining-based laser scanning microscopic method; assay type: cell-based
Procedure, shortened: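 SiHa cells were treated with 1 µM compound for 48 h, fixed in 2% formaldehyde/0.2% glutaraldehyde for 15 min, and stained with 2 µg/mL DAPI at 37 °C for 3 h. Confocal imaging followed. Anaphase-bridge frequency is the fraction of cells with bridges; at least 50 anaphase cells per experiment.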

[19] = test system: U2OS; assay: Cell cycle arrest in human U2OS cells assessed as accumulation at G2/M phase at 1 uM after 12 hrs by propidium iodide staining-based flow cytometric method; assay type: functional
Procedure, shortened: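 SiHa or U2OS cells (2.0×10^5 per well) were treated with compound or DMSO for 12 h, fixed in ice-cold 70% ethanol overnight, and stained with 50 µg/mL PI plus RNase A for 30 min at room temperature in the dark. 10,000 events were collected by flow cytometry to give the phase distribution.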

[20] = test system: HL-60; assay: Antiproliferative activity against human HL60 cells after 48 hrs by MTT assay; assay type: functional, cell-based; conditions: HL-60, 48 h; procedure, shortened: as §3
[21] = test system: SiHa; assay: Antiproliferative activity against human SiHa cells after 48 hrs by MTT assay; assay type: functional, cell-based; procedure, shortened: as §3
[22] = test system: Quadruplex DNA; assay: Stabilization of telomeric G-quadruplex DNA in human SiHa cells assessed as increase in BG4 foci per nucleus at 2 uM after 24 hrs by DAPI staining-based immunofluorescence method relative to control; assay type: cell-based; procedure, shortened: as §1
[23] = test system: Quadruplex DNA; assay: Stabilization of telomeric G-quadruplex DNA in human U2OS cells assessed as induction of DNA damage response by measuring co-localization of gamma-H2AX and TRF2 foci per nucleus at 2 uM after 24 hrs by DAPI staining-based double immunofluorescence method; assay type: cell-based; procedure, shortened: as §1

Question: Which Activity [1] does the source give for `CN(C)CCCNc1cc2nc(/C=C3\C(=O)Nc4cc(N5CCN(C)CC5)ccc43)[nH]c(=O)c2cc1F` here?
Answer: inactive

Question: What about the IC50 [2] of the same compound?
Answer: 9.6 µM

Question: What about the Activity [3] of the same compound?
Answer: Active

Question: What about the fold change (FC) [4] of the same compound?
Answer: 3

Question: What about the Activity [5] of the same compound?
Answer: Active

Question: And the Kd [6]?
Answer: 8.1 µM

Question: What about the Activity [7] of the same compound?
Answer: Active

Question: What about the Activity [8] of the same compound?
Answer: Active

Question: What about the Activity [9] of the same compound?
Answer: inactive

Question: And the IC50 [10]?
Answer: 3.8 µM

Question: And the Activity [11]?
Answer: Active

Question: And the IC50 [12]?
Answer: 3.2 µM

Question: And the Activity [13]?
Answer: Active

Question: And the Activity [14]?
Answer: 60%

Question: And the Activity [15]?
Answer: Dose-dependent effect

Question: And the Activity [16]?
Answer: Dose-dependent effect

Question: What about the Activity [17] of the same compound?
Answer: Dose-dependent effect

Question: And the Activity [18]?
Answer: Active

Question: And the Activity [19]?
Answer: Active

Question: And the IC50 [20]?
Answer: 2.5 µM

Question: What about the IC50 [21] of the same compound?
Answer: 2.8 µM

Question: What about the fold change (FC) [22] of the same compound?
Answer: 2

Question: And the Activity [23]?
Answer: Active
